# Source: ChEMBL document CHEMBL1123950, “N-(Retinoyl)amino acids. Synthesis and chemopreventive activity in vitro” (1988)
# Legend:
# [1] = system: Cricetinae gen. sp.; assay: Cultures with marked degree of squamous metaplasia at a conc of 10e-10 M; assay type: functional, Cricetulus griseus
# Procedure, shortened: (§1)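 Tracheas from 29-31-day-old hamsters fed a vitamin A free diet; cultured in serum-free CMRL 1066 (insulin 1.0 μg/mL, hydrocortisone hemisuccinate 0.1 μg/mL, glutamine 2 mM, Garamycin 50 μg/mL), 50% O2/45% N2/5% CO2, rocked, 36 °C. Retinoid-free 3 days, then retinoid in DMSO (final 0.1%) for 7 days; medium and gas changed three times. Formalin-fixed day 10; squamous metaplasia graded: mild 2-10%, marked 10-40%, severe >40%.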
# [2] = system: Cricetinae gen. sp.; assay: Cultures with marked degree of squamous metaplasia at a conc of 10e-8 M; assay type: functional, Cricetulus griseus; procedure, shortened: as §1
# [3] = system: Cricetinae gen. sp.; assay: Cultures with marked degree of squamous metaplasia at a conc of 10e-9 M; assay type: functional, Cricetulus griseus; procedure, shortened: as §1
# [4] = system: Cricetinae gen. sp.; assay: Cultures with mild degree of squamous metaplasia at a conc of 10e-10 M; assay type: functional, Cricetulus griseus; procedure, shortened: as §1
# [5] = system: Cricetinae gen. sp.; assay: Cultures with mild degree of squamous metaplasia at a conc of 10e-11 M; assay type: functional, Cricetulus griseus; procedure, shortened: as §1
# [6] = system: Cricetinae gen. sp.; assay: Cultures with mild degree of squamous metaplasia at a conc of 10e-8 M; assay type: functional, Cricetulus griseus; procedure, shortened: as §1
# [7] = system: Cricetinae gen. sp.; assay: Cultures with minimal degree of squamous metaplasia at a conc of 10e-10 M; assay type: functional, Cricetulus griseus; procedure, shortened: as §1
# [8] = system: Cricetinae gen. sp.; assay: Cultures with minimal degree of squamous metaplasia at a conc of 10e-11 M; assay type: functional, Cricetulus griseus; procedure, shortened: as §1
# [9] = system: Cricetinae gen. sp.; assay: Cultures with minimal degree of squamous metaplasia at a conc of 10e-8 M; assay type: functional, Cricetulus griseus; procedure, shortened: as §1
# [10] = system: Cricetinae gen. sp.; assay: Cultures with minimal degree of squamous metaplasia at a conc of 10e-9 M; assay type: functional, Cricetulus griseus; procedure, shortened: as §1
# [11] = system: Cricetinae gen. sp.; assay: Cultures with no evidence of squamous metaplasia at a conc of 10e-10 M; assay type: functional, Cricetulus griseus; procedure, shortened: as §1
# [12] = system: Cricetinae gen. sp.; assay: Cultures with no evidence of squamous metaplasia at a conc of 10e-11 M; assay type: functional, Cricetulus griseus; procedure, shortened: as §1
# [13] = system: Cricetinae gen. sp.; assay: Cultures with no evidence of squamous metaplasia at a conc of 10e-8; assay type: functional, Cricetulus griseus; procedure, shortened: as §1
# [14] = system: Cricetinae gen. sp.; assay: Cultures with no evidence of squamous metaplasia at a conc of 10e-9 M; assay type: functional, Cricetulus griseus; procedure, shortened: as §1
# [15] = system: Cricetinae gen. sp.; assay: Cultures with severe degree of squamous metaplasia at a conc of 10e-10 M; assay type: functional, Cricetulus griseus; procedure, shortened: as §1
# [16] = system: Cricetinae gen. sp.; assay: Cultures with severe degree of squamous metaplasia at a conc of 10e-11 M; assay type: functional, Cricetulus griseus; procedure, shortened: as §1
# [17] = system: Cricetinae gen. sp.; assay: Cultures with severe degree of squamous metaplasia at a conc of 10e-8 M; assay type: functional, Cricetulus griseus; procedure, shortened: as §1
# [18] = system: Cricetinae gen. sp.; assay: Cultures with severe degree of squamous metaplasia at a conc of 10e-9 M; assay type: functional, Cricetulus griseus; procedure, shortened: as §1
# [19] = system: Cricetinae gen. sp.; assay: Reversal of keratinization in vitamin A deficient hamster trachea culture at a conc of 10e-8 M; assay type: functional, Cricetulus griseus; conditions: read-out: ED50 (the source's name)
# Procedure, shortened: (§2)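 Tracheas from 29-31-day-old hamsters kept on a vitamin A free diet, cultured in serum-free CMRL 1066 (insulin 1.0 μg/mL, hydrocortisone hemisuccinate 0.1 μg/mL, glutamine 2 mM, Garamycin 50 μg/mL), 50% O2/45% N2/5% CO2, rocked at 36 °C. Retinoid-free for 3 days, then retinoid in DMSO (0.1% final) for 7 days. Fixed in formalin; squamous metaplasia graded mild 2-10%, marked 10-40%, severe >40%.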
# [20] = system: Cricetinae gen. sp.; assay: Cultures with marked degree of squamous metaplasia at a conc of 10e-11 M; assay type: functional; procedure, shortened: as §1
# [21] = system: Cricetinae gen. sp.; assay: Cultures with mild degree of squamous metaplasia at a conc of 10e-9 M; assay type: functional, Cricetulus griseus; procedure, shortened: as §1
# [22] = system: Cricetinae gen. sp.; assay: Cultures with marked degree of squamous metaplasia at a concentration of 10e-10 M; assay type: functional, Cricetulus griseus; procedure, shortened: as §1
# [23] = system: Cricetinae gen. sp.; assay: Cultures with marked degree of squamous metaplasia at a concentration of 10e-11 M; assay type: functional, Cricetulus griseus; procedure, shortened: as §1
# [24] = system: Cricetinae gen. sp.; assay: Cultures with marked degree of squamous metaplasia at a concentration of 10e-8 M; assay type: functional, Cricetulus griseus; procedure, shortened: as §1
# [25] = system: Cricetinae gen. sp.; assay: Cultures with marked degree of squamous metaplasia at a concentration of 10e-9 M; assay type: functional, Cricetulus griseus; procedure, shortened: as §1
# [26] = system: Cricetinae gen. sp.; assay: Cultures with mild degree of squamous metaplasia at a concentration of 10e-10 M; assay type: functional, Cricetulus griseus; procedure, shortened: as §1
# [27] = system: Cricetinae gen. sp.; assay: Cultures with mild degree of squamous metaplasia at a concentration of 10e-11 M; assay type: functional, Cricetulus griseus; procedure, shortened: as §1
# [28] = system: Cricetinae gen. sp.; assay: Cultures with severe degree of squamous metaplasia at a concentration of 10e-9 M; assay type: functional, Cricetulus griseus; procedure, shortened: as §2
# [29] = system: Cricetinae gen. sp.; assay: Cultures with mild degree of squamous metaplasia at a concentration of 10e-8 M; assay type: functional, Cricetulus griseus; procedure, shortened: as §1
# [30] = system: Cricetinae gen. sp.; assay: Cultures with mild degree of squamous metaplasia at a concentration of 10e-9 M; assay type: functional, Cricetulus griseus; procedure, shortened: as §1
# [31] = system: Cricetinae gen. sp.; assay: Cultures with minimal degree of squamous metaplasia at a concentration of 10e-10 M; assay type: functional, Cricetulus griseus; procedure, shortened: as §1
# [32] = system: Cricetinae gen. sp.; assay: Cultures with minimal degree of squamous metaplasia at a concentration of 10e-8 M; assay type: functional, Cricetulus griseus; procedure, shortened: as §1
# [33] = system: Cricetinae gen. sp.; assay: Cultures with minimal degree of squamous metaplasia at a concentration of 10e-9 M; assay type: functional, Cricetulus griseus; procedure, shortened: as §1
# [34] = system: Cricetinae gen. sp.; assay: Cultures with no evidence of squamous metaplasia at a concentration of 10e-10 M; assay type: functional, Cricetulus griseus; procedure, shortened: as §1
# [35] = system: Cricetinae gen. sp.; assay: Cultures with no evidence of squamous metaplasia at a concentration of 10e-11 M; assay type: functional, Cricetulus griseus; procedure, shortened: as §1
# [36] = system: Cricetinae gen. sp.; assay: Cultures with no evidence of squamous metaplasia at a concentration of 10e-8 M; assay type: functional, Cricetulus griseus; procedure, shortened: as §1
# [37] = system: Cricetinae gen. sp.; assay: Cultures with no evidence of squamous metaplasia at a concentration of 10e-9 M; assay type: functional, Cricetulus griseus; procedure, shortened: as §1
# [38] = system: Cricetinae gen. sp.; assay: Cultures with severe degree of squamous metaplasia at a concentration of 10e-10 M; assay type: functional, Cricetulus griseus; procedure, shortened: as §2
# [39] = system: Cricetinae gen. sp.; assay: Cultures with severe degree of squamous metaplasia at a concentration of 10e-11 M; assay type: functional, Cricetulus griseus; procedure, shortened: as §2
# [40] = system: Cricetinae gen. sp.; assay: Cultures with severe degree of squamous metaplasia at a concentration of 10e-8 M; assay type: functional, Cricetulus griseus; procedure, shortened: as §2
# [41] = system: Cricetinae gen. sp.; assay: Reversal of keratinization in vitamin A deficient hamster trachea culture at a concentration of 10e-8 M; assay type: functional, Cricetulus griseus; conditions: read-out: ED50 (the source's name); procedure, shortened: as §2
# [42] = system: Cricetinae gen. sp.; assay: Cultures with minimal degree of squamous metaplasia at a concentration of 10e-11 M; assay type: functional, Cricetulus griseus; procedure, shortened: as §1
smiles,measurement,setting,value
CC1=C(/C=C/C(C)=C/C=C/C(C)=C/C(=O)NC(C)C(=O)O)C(C)(C)CCC1 (configuration not stated),Culture,[1],58%
same,Culture,[2],0%
same,Culture,[3],0%
same,Culture,[4],14%
same,Culture,[5],29%
same,Culture,[6],0%
same,Culture,[7],0%
same,Culture,[8],0%
same,Culture,[9],0%
same,Culture,[10],0%
same,Culture,[11],14%
same,Culture,[12],0%
same,Culture,[13],100%
same,Culture,[14],72%
same,Culture,[15],14%
same,Culture,[16],14%
same,Culture,[17],0%
same,Culture,[18],14%
same,EC50,[19],0.4 nM
same,Culture,[20],57%
same,Culture,[21],14%
CC1=C(/C=C/C(C)=C/C=C/C(C)=C/C(=O)NC(Cc2ccccc2)C(=O)O)C(C)(C)CCC1 (configuration not stated),Culture,[22],14%
same,Culture,[23],72%
same,Culture,[24],0%
same,Culture,[25],43%
same,Culture,[26],29%
same,Culture,[27],14%
same,Culture,[28],0%
same,Culture,[29],29%
same,Culture,[30],0%
same,Culture,[31],0%
same,Culture,[32],0%
same,Culture,[33],0%
same,Culture,[34],43%
same,Culture,[35],14%
same,Culture,[36],71%
same,Culture,[37],57%
same,Culture,[38],14%
same,Culture,[39],0%
same,Culture,[40],0%
same,EC50,[41],0.5 nM
same,Culture,[42],0%
